# TRPC6 activator: mouse TRPC6 channel activators, primary screen, cell-based, HEK293, membrane potential dye | Short transient receptor potential channel 6 (Mus musculus), Q61143 | HEK293-TRPC6 membrane potential dye fluorescence; hits give high values | B-score at 10 µM | 310,000 tested, 0.13% active | AID 2550, 2010;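 active = B-score of the integrated fluorescence ratio above library mean plus 3 SD, and starting fluorescence ratio within library mean plus 5 SD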;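 also: higher score means more depolarization so channel activation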
# TRPC4 agonist: activators of mouse TRPC4 channel, primary screen, Fluo4 calcium, HEK293 TRPC4beta/mu-opioid cells; Fluo4 calcium fluorescence; hits give high values; B-score at 10 µM; 310,000 tested, 0.49% active; AID 2237, 2010;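 active = B-score above 5 SD of library B-scores, and initial fluorescence ratio not above library mean plus 5 SD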;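 also: positive B-score marks a calcium rise read as TRPC4 activation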
# Target sequence (Q9QUQ5 whole entry, looked up): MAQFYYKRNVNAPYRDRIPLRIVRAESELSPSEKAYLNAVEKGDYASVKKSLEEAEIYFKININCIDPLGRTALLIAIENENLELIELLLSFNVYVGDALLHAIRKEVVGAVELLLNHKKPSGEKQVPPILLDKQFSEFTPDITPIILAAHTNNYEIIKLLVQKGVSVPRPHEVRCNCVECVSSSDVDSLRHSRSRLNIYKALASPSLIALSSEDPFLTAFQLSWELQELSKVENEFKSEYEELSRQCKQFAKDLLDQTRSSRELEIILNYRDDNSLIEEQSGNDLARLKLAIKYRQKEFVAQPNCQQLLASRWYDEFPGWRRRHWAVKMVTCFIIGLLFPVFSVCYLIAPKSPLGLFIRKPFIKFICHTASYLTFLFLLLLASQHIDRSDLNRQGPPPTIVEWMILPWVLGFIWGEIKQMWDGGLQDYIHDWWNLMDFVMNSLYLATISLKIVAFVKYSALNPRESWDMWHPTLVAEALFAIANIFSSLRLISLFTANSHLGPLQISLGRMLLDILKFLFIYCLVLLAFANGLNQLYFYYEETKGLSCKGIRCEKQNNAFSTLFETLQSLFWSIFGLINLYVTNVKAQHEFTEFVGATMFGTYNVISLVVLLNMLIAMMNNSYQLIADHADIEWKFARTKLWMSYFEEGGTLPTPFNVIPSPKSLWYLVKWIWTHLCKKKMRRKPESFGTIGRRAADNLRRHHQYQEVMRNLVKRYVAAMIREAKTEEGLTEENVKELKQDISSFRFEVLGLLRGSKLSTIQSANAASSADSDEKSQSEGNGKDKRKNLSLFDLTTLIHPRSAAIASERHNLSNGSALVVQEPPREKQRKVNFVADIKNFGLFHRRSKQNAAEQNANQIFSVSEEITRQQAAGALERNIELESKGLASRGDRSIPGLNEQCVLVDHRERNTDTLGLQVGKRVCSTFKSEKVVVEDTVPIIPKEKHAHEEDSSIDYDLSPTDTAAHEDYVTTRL
#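 Technique: kinetic Fluo4 calcium fluorescence; Test system: TRPC4beta and mu-opioid receptor HEK293 stable cells; Measure: B-scored integrated calcium fluorescence ratio; Benchmarks: low control buffer alone, high control maximal DAMGO; Schedule: 45 min room-temperature Fluo4 loading, 110 s read.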
# TRPC4 PAM: positive allosteric modulators of TRPC4, primary screen, cell-based, mouse TRPC4beta, HEK293 mu-opioid, Fluo-4 calcium | DAMGO EC20, Fluo-4 Ca2+ flux; hits give high values | AID 2227, 2009 | 310,000 tested, 0.42% active | Short transient receptor potential channel 4 (Mus musculus), Q9QUQ5 | B-score at 10 µM;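 active = B-score of calcium response area above 5 SD of library B-scores, with initial fluorescence ratio within 5 SD of library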
# TRPC6 inhibitor: mouse TRPC6 channel inhibitors, primary screen, cell-based, HEK293, membrane potential dye | Short transient receptor potential channel 6 (Mus musculus), Q61143 | B-score at 10 µM | AID 2553, 2010 | 310,000 tested, 1.1% active | ACh-evoked depolarization; hits give low values;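 active = B-score under library mean minus 3 SD, initial fluorescence not abnormally high, positive integrated signal ratio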;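 also: B-score derived from integrated fluorescence ratio over the kinetic read; more negative B-score means stronger inhibition of depolarization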
# TRPC4 inh: inhibitors of mouse TRPC4 channel, primary screen, Fluo4 calcium, HEK293 TRPC4beta/mu-opioid cells; DAMGO-evoked Fluo4 calcium flux; hits give low values; B-score at 10 µM; 300,000 tested, 0.39% active;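 active = B-score over 3 SD under the library average, no early fluorescence shift, positive overall ratio signal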
#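 test system = HEK293 cells with stable TRPC4beta plus mu-opioid receptor expression | detection = Fluo4 Ca2+ flux fluorescence | read-out = integrated fluorescence ratio relative to baseline, converted to per-well B score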
# FID counter: compounds displacing fluorescent DNA intercalator, primary screen, artefact control for HCV NS3 helicase inhibitor project, biochemical, FID fluorescence; AID 1845, 2009; inhibition, % at 7.9 µM; DNA fluorescent intercalator displacement; 290,000 tested, 0.17% active; in the data active = inhibition above about 37%;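 also: higher means more ethidium bromide displaced from hairpin DNA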
# TRPC4 sel inh 2: second check of whether TRPC6 inhibitors also affect mouse TRPC4 | shares compounds with TRPC6 inhibitor | HEK293 TRPC4/MOR, membrane potential dye fluorescence; channel activated by saturating DAMGO dose | inhibition, % at 10 µM | 920 tested, 42% active | AID 2776;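 active = compounds whose fluorescence signal differed from control wells by over 3 SD, either direction, in both duplicate plates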
# TRPC4 spec: mouse TRPC4 modulation by TRPC6 hits, confirmation, selectivity assay for TRPC6 inhibitor project, cell-based, HEK293 TRPC4/mu-opioid, membrane potential dye. shares compounds with TRPC6 inhibitor. membrane potential fluorescence. activity change, negative = inhibition, % at 10 µM. 920 tested, 61% active;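 active = rise or fall in signal beyond 3 SD of buffer-only wells in both replicate plates, either sign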;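 also: integrated kinetic ratio of fluorescence range over baseline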
# HEK293 MPD ctr 2-1: nonspecific membrane potential effects, parental HEK293, confirmation, counter-screen for TRPC6 inhibitor project, cell-based, second counter screen; 920 tested, 31% active; parental HEK293 membrane potential dye fluorescence; maximal acetylcholine challenge after compound addition; AID 2779, 2010; signal change vs control, % at 10 µM; shares compounds with TRPC6 inhibitor;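 active = membrane potential signal moving either way by over 3 SD of the maximum-effect control, in both duplicate plates, meaning non-specific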
# HEK293 MPD ctr-1: membrane potential modulation in parental HEK293, confirmation, counter-screen for TRPC6 inhibitor project, cell-based | parental HEK293 membrane potential dye fluorescence | shares compounds with TRPC6 inhibitor | 920 tested, 60% active | AID 2780, 2010 | membrane potential signal change, % at 10 µM;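 active = membrane potential signal shifting up or down by more than 3 SD of buffer-only wells, on both duplicate plates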
# HEK293 MPD ctr-2: parental HEK293 membrane potential modulation, confirmation, counter-screen for TRPC6 modulator project, cell-based; AID 488924, 2010; shares compounds with TRPC6 inhibitor; membrane potential signal change, % at 10 µM; 2,400 tested, 51% active; membrane potential dye fluorescence;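 active = membrane potential signal moves up or down beyond 5 SD from buffer-only wells, on both duplicate plates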
# HEK293 MPD ctr 2-2: parental HEK293 nonspecific activity of TRPC6 modulators, second screen; inhibition, % at 10 µM; membrane potential dye fluorescence; after compound, maximal acetylcholine stimulation; 2,400 tested, 14% active; shares compounds with TRPC6 inhibitor; AID 488926;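 active = membrane potential signal drops by more than 5 SD from the mean control signal, in both duplicate plates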
# TRPC4/MOR mod: TRPC4 modulation by TRPC6 hit compounds, confirmation, selectivity assay for TRPC6 modulator project, cell-based, HEK293 TRPC4/mu-opioid, membrane potential dye, mouse. 2,400 tested, 69% active. percent change from control (negative = decrease, positive = increase), % at 10 µM. shares compounds with TRPC6 inhibitor. membrane potential fluorescence;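 active = membrane potential signal moved up or down beyond 5 SD of buffer control wells, in both duplicate plates, actives on both sides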
# TRPC4/MOR inh 2: mouse TRPC4 off-target activity of TRPC6 modulators, second screen; inhibition, % at 10 µM; HEK293 TRPC4/mu-opioid, membrane potential dye fluorescence; stimulated with maximal-effect DAMGO; shares compounds with TRPC6 inhibitor; 2,400 tested, 55% active; AID 488928;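 active = drop in membrane potential signal beyond 5 SD of the control wells in both duplicate plates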;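 also: TRPC4 counter screen for TRPC6 hits run under conditions tuned for TRPC6 not TRPC4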
# TRPC6 block conf: mouse TRPC6 channel inhibitors, confirmation, HEK293 cells, membrane potential dye, duplicate; shares compounds with TRPC6 inhibitor; ACh-evoked depolarization; inhibition, % at 10 µM; 3,300 tested, 43% active; AID 488960, 2010;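 active = fluorescence ratio falls more than 5 SD below the full-stimulation control mean, in both duplicate runs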;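 also: integrated fluorescence ratio of peak minus minimum over baseline after agonist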
# TRPC6 act confirm: mouse TRPC6 channel activators, confirmation, HEK293 cells, membrane potential dye, duplicate; shares compounds with TRPC6 inhibitor; HEK293-TRPC6 membrane potential dye fluorescence, FDSS; activation, % at 10 µM; 2,800 tested, 11% active; AID 488961, 2010;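 active = ratio signal rise beyond 5 SD above unstimulated control wells' mean, seen in both duplicate runs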
# Numbers stand for hits; - = inactive; . = no result shown. Sampled rows, rich in hits. Any-hit rate of the full collection: about 2.3%.
SMILES,TRPC6 activator,TRPC4 agonist,TRPC4 PAM,TRPC6 inhibitor,TRPC4 inh,FID counter,HEK293 MPD ctr-2,HEK293 MPD ctr 2-2,TRPC4/MOR mod,TRPC4/MOR inh 2,TRPC6 block conf,TRPC6 act confirm,others
COc1ccc(C(=O)C2CCCN(Cc3cccn3-c3nccs3)C2)cc1OC (configuration not stated),-,-,-,-5.2,-,-,-,-,-,68%,-,-,
C=CCc1c(C)c(C#N)c2nc3ccccc3n2c1NCCN(C)C,-,-,-,-5.4,-,-,-116%,-,-24%,52%,54%,-,
CCN(CCCNc1ncnc2nc[nH]c12)c1cccc(C)c1,-,-,-,-6.31,-,-,-,-,-,-,-,-,
CCOC(=O)c1cnc2c(C(=O)OC)cccc2c1NCCN1CCOCC1,-,-,-,-5,-,-,137%,-,20%,47%,48%,.,
COc1cc(C(CCN2CCCCC2)c2c(OC)cc(OC)c3c(-c4ccccc4)cc(=O)oc23)cc(OC)c1OC (configuration not stated),-,-,-,-,-,.,.,.,.,.,.,.,
CCC(CO)(CO)N(CC(=O)Nc1ccc(OC)cc1)CC(=O)Nc1ccc(OC)cc1,-,-,-,-,-,-,.,.,.,.,.,.,
N=c1c(C(=O)NCCN2CCOCC2)cc2c(=O)n3ccccc3nc2n1CCCN1CCOCC1,-,-,-,-7.6,-,76,.,.,.,.,77%,-,TRPC4 sel inh 2=70%;TRPC4 spec=3.7%;HEK293 MPD ctr 2-1=-288%;HEK293 MPD ctr-1=5.5%
OCCCCCN=c1cc(-c2ccccc2)oc2ccc(Cl)cc12,-,-,-,-8,-,-,.,.,.,.,74%,-,TRPC4 sel inh 2=57%;TRPC4 spec=-26%;HEK293 MPD ctr 2-1=31%;HEK293 MPD ctr-1=-432%
CC(NC(=O)Cc1ccsc1)c1ccc(F)cc1 (configuration not stated),-,-,-,-,-,-,.,.,.,.,.,.,
CCOc1ccc(NC(=O)C2C(C(=O)O)C3(Cl)C(Cl)=C(Cl)C2(Cl)C3(Cl)Cl)cc1 (configuration not stated),13,-,-,-,-,-,250%,-,33%,-,-,106%,
c1ccc(-c2cc(NCCN3CCCCC3)c3ccccc3n2)cc1,-,-,-,-8.7,-,74,-182%,66%,-36%,72%,64%,-,
CC1(C)Cc2c(cnn2-c2cccc(F)c2)C(NC(=O)CCc2cnccn2)C1 (configuration not stated),-,-,-,-,-,-,.,.,.,.,.,.,
C=CC[n+]1c(/C=C/c2ccc(OC(C)=O)c(OC)c2)ccc2ccccc21,-,-,-,-8,-,-,-301%,90%,-57%,65%,64%,-,
O=C(CCN1C(=O)[C@@H]2Cc3ccccc3CN2C1=O)N[C@@H](Cc1ccccc1)C(=O)O,-,-,-,-,-,-,.,.,.,.,.,.,
CCN(CC)CCOC(=O)C1(C2CCCCC2)CCCCC1,-,-,-,-6.15,-,-,182.5%,77.0%,40.5%,-,76.5%,.,
c1ccc2c(CNCCN3CCOCC3)cccc2c1,-,-,-,-,-,-,.,.,.,.,.,.,
COc1cccc(NC(=O)Cc2nnc(SCC(=O)NC3CCCCC3)n2C)c1,-,-,-,-,-,-,.,.,.,.,.,.,
CCN(CC)CCCN(C(=O)c1ccc(F)cc1)c1nc(-c2ccc(OC)cc2)cs1,-,-,-,-6.7,-,-,.,.,.,.,73%,-,TRPC4 sel inh 2=33%;TRPC4 spec=-;HEK293 MPD ctr 2-1=-;HEK293 MPD ctr-1=-
CCC(NC(=O)c1cc(COc2ccc(F)cc2Cl)on1)c1ccncc1 (configuration not stated),-,-,-,-,-,-,.,.,.,.,.,.,
CCCCCCOc1ccc(N2C(=O)CC(N3CCN(CCN=CC4=C(O)CC(C)(C)CC4=O)CC3)C2=O)cc1 (configuration not stated),-,-,-,-,-,-,.,.,.,.,.,.,
CC1CCCC(C)N1C(=O)COC(=O)CCC1CCCC1 (configuration not stated),-,-,-,-,-,-,.,.,.,.,.,.,
CCCCN(C)C(=O)CSc1nc(NCc2ccc(OC)cc2)c2ccccc2n1,-,-,-,-9.7,-,-,.,.,.,.,-,-,TRPC4 sel inh 2=68%;TRPC4 spec=4.6%;HEK293 MPD ctr 2-1=-;HEK293 MPD ctr-1=6.4%
COc1ccccc1NC(=O)CCC(=O)Nc1ccccc1OC,-,-,-,-,-,-,.,.,.,.,.,.,
Cn1nnnc1SCCNCc1ccccc1OCc1ccccc1Cl,-,-,-,-5.5,-,-,122%,-,24%,81%,44%,.,
CC(NC(=O)C1CCN(C(=O)[C@@H]2Cc3ccccc3CN2)CC1)c1ccccc1 (some centres not stated),-,-,-,-,-,-,.,.,.,.,.,.,
